Reference: ChEMBL document CHEMBL1135349, “Synthesis and evaluation of novel pyrrolidinyl sordaricin derivatives as antifungal agents” (2002)
In brackets after ≈: the same amount, converted by molar mass.

How the values were obtained:
Type in all cases: functional
Candida albicans [1] = assay: Minimum concentration required to inhibit the growth of Candida albicans TIMM3164 was determined
Outline: (§1)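 Yeast cells grown in microplates in RPMI1640 buffered to pH 7.0 at 35 °C, without serum. The MIC is the lowest concentration that inhibits growth by 80%.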

Candida parapsilosis = assay: Minimum concentration required to inhibit the growth of Candida parapsilosis ATCC 90018 was determined; conditions: Lodderomyces parapsilosis; outline: as §1
Candida albicans [2] = assay: Minimum concentration required to inhibit the growth of Candida albicans ATCC 24433 was determined in the presence of horse serum (20%).
Outline: (§2)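 Run in RPMI1640 buffered at pH 7.0 with 20% horse serum added for the incubation, in microplates at 35 °C. The MIC is the lowest concentration inhibiting growth by 80%.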

Candida albicans [3] = assay: Minimum concentration required to inhibit the growth of Candida albicans SANK51486 was determined in the presence of horse serum (20%).; outline: as §2
Candida albicans [4] = assay: Minimum concentration required to inhibit the growth of Candida albicans SANK51486 was determined; outline: as §1
Aspergillus fumigatus = assay: Minimum concentration required to inhibit the growth of Aspergillus fumigatus ATCC 26430 was determined
Outline: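 Microplate broth assay in RPMI1640 buffered at pH 7.0, incubated at 30 °C. The MIC was taken as the lowest test concentration giving 80% growth inhibition.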

Candida albicans [5] = assay: Minimum concentration required to inhibit the growth of Candida albicans ATCC 24433 was determined; outline: as §1
Candida tropicalis = assay: Minimum concentration required to inhibit the growth of Candida tropicalis ATCC750 was determined; outline: as §1
Candida albicans [6] = assay: Minimum concentration required to inhibit the growth of Candida albicans ATCC 64550 was determined; outline: as §1
Nakaseomyces glabratus = assay: Minimum concentration required to inhibit the growth of Candida glabrata ATCC 90030 was determined; outline: as §1
Cryptococcus neoformans = assay: Minimum concentration required to inhibit the growth of Cryptococcus neoformans TIMM1855 was determined
Outline: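 Medium was yeast nitrogen base buffered at pH 7.0, with microplates incubated at 35 °C. The MIC was defined as the lowest concentration producing 80% growth inhibition.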

Row | SMILES | MIC (Candida albicans [1]) [µg/mL] | MIC (Candida parapsilosis) [µg/mL] | MIC (Candida albicans [2]) [µg/mL] | MIC (Candida albicans [3]) [µg/mL] | MIC (Candida albicans [4]) [µg/mL] | MIC (Aspergillus fumigatus) [µg/mL] | MIC (Candida albicans [5]) [µg/mL] | MIC (Candida tropicalis) [µg/mL] | MIC (Candida albicans [6]) [µg/mL] | MIC (Nakaseomyces glabratus) [µg/mL] | MIC (Cryptococcus neoformans) [µg/mL]
1 | C=C(C)CN1C[C@H](OCC23C[C@@H]4[C@H](C)CC[C@H]4C4(C=O)CC2C=C(C(C)C)C34C(=O)O)O[C@H](C)[C@@H](OC)C1 (some centres undefined) | 0.03 (≈ 0.0566 µM) | > 16 | 0.5 | 0.25 | 0.02 (≈ 0.0378 µM) | > 16 | 0.03 (≈ 0.0566 µM) | 0.13 (≈ 0.245 µM) | 0.03 (≈ 0.0566 µM) | 0.25 (≈ 0.472 µM) | 0.25 (≈ 0.472 µM)
2 | C/C=C/C=C\C(=O)O[C@H]1[C@H](O)[C@H](OCC23C[C@@H]4[C@H](C)CC[C@H]4C4(C=O)CC2C=C(C(C)C)C34C(=O)O)O[C@H](C)[C@H]1OC (some centres undefined) | 0.5 (≈ 0.852 µM) | > 4 | 4 |  | 0.25 (≈ 0.426 µM) | > 4 | 0.5 (≈ 0.852 µM) | 0.5 (≈ 0.852 µM) | 0.5 (≈ 0.852 µM) | > 4 | 0.25 (≈ 0.426 µM)
3 | COc1ccc(CN2C[C@H](OCC34C[C@@H]5[C@H](C)CC[C@H]5C5(C=O)CC3C=C(C(C)C)C45C(=O)O)C[C@@H]2C)cc1 (some centres undefined) | 0.5 (≈ 0.933 µM) | > 16 | 1 | 0.5 | 0.25 (≈ 0.467 µM) | > 16 | 0.5 (≈ 0.933 µM) | 4 (≈ 7.47 µM) | 0.5 (≈ 0.933 µM) | 16 (≈ 29.9 µM) | > 16
4 | CC(C)C1=CC2CC3(C=O)[C@@H]4CC[C@@H](C)[C@H]4CC2(CS[C@@H]2C[C@H](C)N(Cc4ccccc4)C2)C13C(=O)O (some centres undefined) | 1 (≈ 1.92 µM) | > 16 | 8 | 4 | 0.25 (≈ 0.479 µM) | > 16 | 0.5 (≈ 0.958 µM) | 4 (≈ 7.67 µM) | 1 (≈ 1.92 µM) | > 16 | > 16
5 | CC(C)C1=CC2CC3(C=O)[C@@H]4CC[C@@H](C)[C@H]4CC2(CO[C@@H]2C[C@H](C)N(Cc4ccccc4)C2)C13C(=O)O (some centres undefined) | 2 (≈ 3.95 µM) | > 16 | 4 | 1 | 0.5 (≈ 0.989 µM) | > 16 | 1 (≈ 1.98 µM) | 8 (≈ 15.8 µM) | 2 (≈ 3.95 µM) | > 16 | > 16
6 | CC(C)C1=CC2CC3(C=O)[C@@H]4CC[C@@H](C)[C@H]4CC2(CO[C@@H]2C[C@H](C)N(Cc4ccc5c(c4)OCO5)C2)C13C(=O)O (some centres undefined) | 0.5 (≈ 0.91 µM) | > 16 | 1 | 0.5 | 0.13 (≈ 0.236 µM) | > 16 | 0.25 (≈ 0.455 µM) | 4 (≈ 7.28 µM) | 0.5 (≈ 0.91 µM) | > 16 | > 16
7 | OC(Cn1cncn1)(Cn1cncn1)c1ccc(F)cc1F [FLUCONAZOLE] | > 4 | 0.5 (≈ 1.63 µM) |  |  | 0.25 (≈ 0.816 µM) | > 4 | 0.5 (≈ 1.63 µM) | 2 (≈ 6.53 µM) | > 4 | > 4 | > 4
